This is a sample that favours compounds with a hit; in the whole collection about 12% have one here.
RAM inhibit – inhibitors of the yeast RAM network, primary screen, dse1pr::URA3 reporter, 5-FOA selection | inhibition, % at 50 µM | S. cerevisiae dse1pr::URA3 reporter, 5-FOA growth OD615, 2 d; analog-sensitive cbk1-as2 kinase mutant strain | 1.8% of 190,000 active;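 active = inhibition above a set limit, 3 SD over mean compound inhibition, cut at about 8.4% in these data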;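 note: 0% = DMSO-only wells with no growth and 100% = 10 µM 1-NA-PP1 full growth; inhibition rescues growth on 5-FOA so higher OD means more RAM inhibition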
Lmaj promast – Leishmania major promastigote growth inhibition, primary screen. Leishmania major promastigotes, resazurin fluorescence viability. inhibition, % at 10 µM. 9% of 200,000 active. AID 1063, 2008; in the data active = inhibition above about 50%;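 note: promastigotes grown with compound for 44 hours at 28 °C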
ABCB1 inh – ABCB1 efflux pump inhibitors, primary screen, cell-based, multiplex, flow cytometry, ABCG2 counter-screen; ATP-dependent translocase ABCB1 (Homo sapiens), P08183; CCRF-Adr cells, JC-1 efflux; inhibition, % at 6.6 µM; 0.067% of 190,000 active; in the data active = inhibition above about 40%;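 note: 0% = vehicle and 100% = reference inhibitor; higher value means more JC-1 retained so stronger ABCB1 efflux block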
WT yeast gro inh – growth inhibition of WT strain, primary screen, mitochondrial fusion inhibitor project, WT and mutant strains, chemical genetic; mitochondrial fusion phenotypic screen; inhibition, % at 10 µM; 2.1% of 190,000 active; in the data active = inhibition above about 58%; tested in S. cerevisiae
ABCG2 inh – ABCG2 efflux pump inhibitors, primary screen, multiplex with ABCB1, IgMXP3 cells, flow cytometry; JC-1 efflux; Broad substrate specificity ATP-binding cassette transporter ABCG2 (Homo sapiens), Q9UNQ0; inhibition, % at 6.6 µM; 0.1% of 190,000 active;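 active = inhibition above 80%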;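 note: 0% = DMSO and 100% = nicardipine control wells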
Target sequence (Q9UNQ0 whole entry, looked up): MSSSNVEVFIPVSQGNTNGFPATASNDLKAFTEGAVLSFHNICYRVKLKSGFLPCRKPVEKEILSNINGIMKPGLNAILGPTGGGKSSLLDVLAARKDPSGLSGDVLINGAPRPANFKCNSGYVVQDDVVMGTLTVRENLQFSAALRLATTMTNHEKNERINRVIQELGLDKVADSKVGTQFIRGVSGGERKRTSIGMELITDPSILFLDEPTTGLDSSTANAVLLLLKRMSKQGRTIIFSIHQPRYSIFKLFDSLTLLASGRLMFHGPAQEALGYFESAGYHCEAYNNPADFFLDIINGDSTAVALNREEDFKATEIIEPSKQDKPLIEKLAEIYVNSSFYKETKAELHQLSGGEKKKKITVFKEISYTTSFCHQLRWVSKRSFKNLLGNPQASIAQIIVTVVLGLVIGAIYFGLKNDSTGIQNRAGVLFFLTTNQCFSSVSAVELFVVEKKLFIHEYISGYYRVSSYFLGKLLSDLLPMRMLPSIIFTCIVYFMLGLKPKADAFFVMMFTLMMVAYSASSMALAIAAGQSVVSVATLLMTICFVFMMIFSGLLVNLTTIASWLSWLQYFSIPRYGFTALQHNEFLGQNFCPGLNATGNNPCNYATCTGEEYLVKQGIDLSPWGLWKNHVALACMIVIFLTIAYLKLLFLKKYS
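System: two drug-resistant human cell lines, ABCG2 and ABCB1; controls: nicardipine high and DMSO low controls; times: 10 min exposure at 25 °C with rotation, no wash; detection: flow cytometry of retained JC-1 fluorescence; read-out basis: percent efflux inhibition, scaled nicardipine 100% to DMSO 0%; doses: one concentration, 6.6 µM final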
An asterisk follows results filed as active; nt = not tested or not shown.

SMILES | RAM inhibit | Lmaj promast | ABCB1 inh | WT yeast gro inh | ABCG2 inh
Cc1ccc(-n2c(C)cc(C(=O)NS(=O)(=O)c3ccc(C)cc3)c2C)cc1 | 8.6* | -4.8 | -0.5 | -28.9 | -2.9
O=C(Cc1ccc(Cl)cc1Cl)Nc1cccc(S(=O)(=O)Nc2ccccc2F)c1 | 8.8* | 75.1* | -0.8 | 22.0 | -10.4
O=C(COC(=O)C(Cc1ccccc1)NC(=O)c1ccc(Cl)cc1)c1ccc(Cl)cc1 (stereo not given) | 9.1* | 54.0* | 0.8 | 9.8 | 5.8
O=C(Oc1cccc(Nc2ncnc3ccccc23)c1)c1ccccc1Cl | 0.3 | 5.6 | 0.1 | 58.9* | 16.4
COc1ccccc1N1CCN(C2CCN(S(=O)(=O)c3ccc4ccccc4c3)CC2)CC1 | 0.4 | 54.9* | 3.8 | 21.3 | 6.0
COc1cc(C(=O)O)ccc1OCC(=O)N1CCOCC1 | 1.2 | 3.7 | 0.2 | -0.4 | 0.9
C=CCC1(C#N)C(SC)=NC2=C(C(=O)CC(C)(C)C2)C1c1ccc(Br)cc1 (stereo not given) | 1.9 | 20.8 | 2.6 | 73.8* | 5.4
COc1ccc(C2(C(=O)Nc3ccc(C)cc3)CCOCC2)cc1 | 1.5 | 1.1 | -0.2 | 2.4 | 1.2
CNc1ccc(Br)cc(C(=O)/C=C/c2cc(OC)ccc2OC)c1=O | 2.7 | 88.9* | -0.1 | -7.5 | -0.7
O=C(O)C1CCCCC1C(=O)NCc1ccc(Cl)c(Cl)c1 (stereo not given) | 0.8 | 4.1 | 0.1 | -1.6 | 0.8
Cc1ccc(C(=O)O/N=C/c2c(C(F)(F)F)nn(C)c2Sc2ccc(Cl)cc2)cc1 | 9.6* | 3.8 | 0.7 | 1.9 | 5.5
O=C(c1cc(-c2ccccn2)nc2c(Cl)cccc12)N1CCN(C(=O)C2CCCO2)CC1 (stereo not given) | -0.2 | 8.5 | 1.0 | -5.2 | 8.2
CCOc1cc(NC(=O)c2ccco2)c(OCC)cc1NC(=O)Cc1cccc(OC)c1 | 6.2 | 63.4* | 2.6 | 8.5 | 10.2
O=C(NCc1ccc(C(=O)O)cc1)OCc1ccccc1 | 1.3 | -4.2 | 1.1 | -0.5 | -1.1
O=C(O)/C=C/C(=O)NC1CCC(CC2CCC(NC(=O)/C=C/C(=O)O)CC2)CC1 (stereo not given) | 1.4 | -6.2 | 0.5 | 1.6 | 0.1
O=C(NC1CCCC1)c1cccc(Cl)c1 | 0.5 | 1.2 | -0.5 | 19.9 | 1.1
Cc1ccc(NS(=O)(=O)c2ccc(Br)s2)cc1S(=O)(=O)N1CCOCC1 | 4.8 | -6.6 | -0.4 | 3.0 | -2.2
N#Cc1cnn2c3c(cnc12)C(=O)N1CCc2ccccc2C1C3 (stereo not given) | 5.1 | 9.1 | -0.7 | -7.8 | -1.2
CN=C1S/C(=C\c2ccc(N3CCOCC3)cc2C)C(=O)N1C | 2.8 | 36.6 | 1.4 | -18.3 | 10.4
COC(=O)c1sccc1NC(=O)c1cc(-c2cc(C)ccc2C)nc2ccccc12 | 7.8 | 10.5 | 0.7 | 1.1 | 3.5
N=c1c(-c2nc3ccccc3[nH]2)cc(C(=O)c2ccco2)nn1-c1ccccc1 | 4.8 | 100.3* | 4.4 | -6.1 | 21.0
CCCCNCCOCCOc1ccc(C)cc1[N+](=O)[O-] | -0.4 | 90.8* | 0.8 | -6.5 | 2.5
Cc1cccc(/C=C(\c2nc3ccccc3[nH]2)S(=O)(=O)c2ccccc2)c1 | 6.5 | 100.4* | 6.4 | -16.4 | 6.2
O=C(Nc1nc(-c2ccccn2)cs1)c1ccco1 | -0.1 | 99.7* | 0.3 | 18.4 | 1.7
COc1ccc(CNC2CCCc3ccccc32)cc1OC (stereo not given) | 0.9 | 13.2 | 0.5 | -21.4 | 4.4
SMILES | RAM inhibit | Lmaj promast | ABCB1 inh | WT yeast gro inh | ABCG2 inh
CC(=O)c1ccc(NC(=S)Nc2ccc(Br)c(Cl)c2)cc1 | 8.2 | -0.6 | -0.5 | 76.7* | 0.0
COc1ccc(CC(=O)OCC(=O)Nc2ccc(Br)cc2)cc1 | 3.4 | -7.4 | 1.1 | 4.2 | 15.4
Cc1cccc(OCCCSc2nc3ccc(C)cc3[nH]2)c1 | 1.1 | 2.3 | -0.1 | 81.6* | 0.7
OCCC1CN(Cc2c(O)ccc3ccccc23)CCN1CCc1ccccc1 (stereo not given) | 1.9 | 5.3 | 0.9 | 24.7 | 1.4
O=C1/C(=C/c2ccc(C(=O)O)cc2)CCC/C1=C\c1ccc(C(=O)O)cc1 | 4.6 | 66.0* | 0.6 | 6.0 | 11.7
O=C(Nc1ccncc1)c1cn(-c2ccccc2)nc1-c1cccs1 | -0.8 | 94.8* | -0.8 | 3.8 | -1.3
O=C(OCn1ncc(Br)c(Br)c1=O)c1ccccc1Cl | 2.0 | 100.5* | 1.2 | 80.3 | 3.5
O=C(COC(=O)C1CCC1)Nc1ccc(Oc2ccccc2)cc1 | -0.4 | 67.1* | -0.4 | -2.0 | 4.7
CC1C/C(=N\NC(=O)c2ccc(NS(=O)(=O)c3ccc(Br)cc3)cc2)CC(C)(C)C1 (stereo not given) | -0.1 | -7.5 | -0.5 | 0.8 | -2.8
CC(C)(C)N1C(=O)c2ccccc2NC(=O)N1Cc1ccc(Br)cc1 | 1.7 | 99.2* | 3.8 | -4.8 | 30.4
CCN(CC)S(=O)(=O)c1ccc(C(=O)Nc2ccc(Cc3ccncc3)cc2)cc1 | -0.6 | 99.1* | 0.3 | -0.6 | 6.7
CCCCSCCCNC(=O)Nc1ccc(C)c(C)c1 | -0.4 | 31.3 | -0.1 | 27.6 | 9.7
COc1cc(CNc2ccc(C(=O)O)cc2)cc(Br)c1OCC(=O)NC(C)(C)C | 6.1 | -8.9 | -0.3 | 3.0 | 0.0
COc1ccc(Cl)cc1N(CC(=O)NCC(C)C)S(=O)(=O)c1ccc(C)c([N+](=O)[O-])c1 | 5.0 | 8.7 | 1.1 | -2.6 | 6.0
CN(C)CCNC(=O)/C(=C/c1ccc(-c2cccc([N+](=O)[O-])c2)o1)NC(=O)c1ccccc1 | -0.7 | 46.0 | 0.3 | 0.0 | 5.6
OC(COc1ccc(Cl)cc1)CN1CCCCC1 (stereo not given) | -0.4 | 89.2* | 0.3 | 15.3 | 1.4
O=C(COC(=O)Cc1ccc(Br)cc1)NCc1ccc(F)cc1 | 1.9 | -6.2 | 0.0 | -2.0 | 5.1
O=C(Nc1ccc2c(c1)OCO2)C1CCCCN1S(=O)(=O)c1ccccc1 (stereo not given) | 3.7 | 65.0* | 0.0 | 17.6 | 5.9
CN(c1ccc(OCC(=O)NCc2cccnc2)cc1)S(=O)(=O)c1ccc(Cl)cc1 | 1.2 | -7.7 | 0.8 | 1.5 | 0.3
COc1ccc([N+](=O)[O-])cc1NC(=O)CSc1nc(C)cc(C)n1 | 2.2 | 2.9 | 1.7 | -1.6 | 6.7
Cc1ccc2c(C)c(C(=O)N(Cc3cccs3)C3CCS(=O)(=O)C3)oc2c1 (stereo not given) | 1.5 | 87.9* | 1.9 | 29.2 | 3.0
Cc1[nH]c2ccc(F)cc2c1CCN(Cc1ccncc1)C(=S)Nc1cccc(F)c1 | -0.2 | 99.2* | 0.0 | -5.4 | 0.3
CC(C)C(=O)NC(=S)N(Cc1ccccc1)Cc1ccccc1 | 1.1 | 32.6 | -1.4 | 32.9 | -13.1
CCOC(=O)C1=CN(c2cccc(F)c2)C=C(C(=O)OCC)C1c1cc(OC)c(O)c([N+](=O)[O-])c1 | 6.0 | -9.0 | 6.3 | 87.8* | 5.8
COc1ccc(Br)cc1CN(C)C(C)C(=O)Nc1cc([N+](=O)[O-])ccc1OC (stereo not given) | 2.4 | 1.5 | 1.9 | 37.9 | 8.6
CCOc1cc(CNC(C)(C)C)ccc1OCC(=O)Nc1cccc(C(F)(F)F)c1 | 1.2 | 84.4* | 1.1 | 16.5 | 15.6
COc1ccc(NS(=O)(=O)c2cc([N+](=O)[O-])ccc2N/N=C\c2c(C)[nH]c3ccccc23)cc1 | 5.9 | 98.2* | 11.9 | 56.4 | 11.8

Screens (PubChem BioAssay)
